XBP1 UPR activ = activators of adaptive arm of unfolded protein response (XBP1); CHO-XBP1 luciferase reporter, IRE1-XBP1 UPR activation, luminescence; percent of tunicamycin response, DMSO as zero; AID 463104; hit rate 0.33% among 330,000; activation, % at 20 µM;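 active = versus positive control, 20 µM dose yields 30% or more activation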;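 note: 100% = tunicamycin at 10 µg/mL and 0% = DMSO only wells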
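Test system: CHO-XBP1 luciferase reporter cells | Buffer or medium: Serum-containing F12 medium, 10% FBS | Schedule: 6 h compound exposure at 37 °C, 5% CO2 | Detection: Steady-Glo luciferase glow luminescence, 10 min after reagent addition | Read-out basis: Activation, % of tunicamycin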
L major viab = reduces viability of Leishmania major promastigotes. resazurin fluorescence viability. inhibition, % at 10 µM. hit rate 9% among 200,000. AID 1063; in the data active = inhibition above about 50%;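 note: promastigotes grown with compound for 44 hours at 28 °C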
T cruzi repl = blocks replication of Trypanosoma cruzi. AID 1885. inhibition, % (concentration not given with the values). T. cruzi beta-gal in NIH3T3, luminescence, 90 h. hit rate 1.4% among 300,000;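 active = mean inhibition across valid replicates above about 55%, limit read from the data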;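 note: signal also drops with host cell toxicity which is not excluded here; 0% = plate median of DMSO wells and 100% = zero luminescence signal; higher percent means less beta-gal luminescence so fewer parasites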
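Incubation – ≥90 h infection period, 3 h prior cell attachment · System – NIH/3T3 fibroblasts plus reporter T. cruzi · Doses – compound pinned at 50 nL/well, DMSO · Read-out basis – percent inhibition of parasite-derived β-gal signal · Signal – luminescent β-galactosidase signal after 60 min lysis · Also added – 5000 T. cruzi trypomastigotes/well · Medium – Low-serum DMEM with 2% FBS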
CHOP inh = blocks CHOP induction under ER stress; CHO-K1 CHOP-promoter luciferase, tunicamycin-induced, 15-18 h; inhibition, % at 10 µM; hit rate 3.8% among 220,000; AID 2732;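 active = compounds that reduced the stress-induced luciferase reporter signal by more than about 70% of percent inhibition, limit read from the data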;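 note: 0% = tunicamycin plus vehicle and 100% = wells without tunicamycin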
Dynein cargo inh = blocks dynein driven cargo transport along microtubules | 3617.4 mouse cells, GR-EGFP nuclear translocation imaging; test concentration mostly 20 µM; stimulated with dexamethasone, 1 µM; hits give low values | hit rate 0.47% among 220,000 | z-score, hits read low;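 active = plate z-score of nuclear minus cytoplasmic receptor signal below a set negative limit, without overly bright fluorescence or cell loss, cut at about -3.5 in these data, passing the limit was not always enough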;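 note: z-score of nuclear minus cytoplasmic ring GR-EGFP intensity difference per well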
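Buffer or medium: tetracycline-free induction medium containing charcoal-stripped FBS / Reagent: dexamethasone agonist, 1.0 µM final, for 30 min / Technique: automated 10x imaging of fixed Hoechst-stained cells / Times: induction 48 h, compound 1 h, agonist 30 min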
UPR CHOP act = activators of apoptotic arm of unfolded protein response (CHOP); hit rate 0.34% among 330,000; activation, % at 10 µM; CHO-CHOP luciferase reporter, UPR activation, luminescence; percent of tunicamycin response over DMSO baseline;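 active = at 10 µM dose, activation of 40% or more, normalized to positive control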;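 note: 100% = tunicamycin at 10 µg/mL and 0% = DMSO alone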
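Test system: CHO-CHOP cells, stable luciferase reporter of PERK-eIF2a-CHOP signalling | Quantity: 500 CHO-CHOP cells per well | Buffer or medium: F12 plus 10% serum | Compound dosing: 10 µM single point, 0.5% DMSO | Schedule: 6 h compound treatment, 37 °C | Signal: Luciferase luminescence | Control set: Tunicamycin high control, DMSO low control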
UPR XBP1 confirm = adaptive UPR (XBP1) activation, confirmed; shares compounds with XBP1 UPR activ; CHO-XBP1 IRE1-XBP1 luciferase reporter, luminescence; activation, % at 20 µM; hit rate 63% among 1,000;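 active = reporter signal at least 30% of the positive control's activation in two or more of four replicate wells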;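 note: plate controls were DMSO negative control for no effect and tunicamycin 10 µg/mL positive control for full effect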
* marks the source's active call; other numbers are inactive results; / = not tested or not shown. The entries come from a sample that favours hits as a whole.

SMILES | XBP1 UPR activ | L major viab | T cruzi repl | CHOP inh | Dynein cargo inh | UPR CHOP act | UPR XBP1 confirm
CCOC(=O)c1sc(NC(=O)CN2C(=O)NC3(CCC(C)CC3)C2=O)c(C(=O)OCC)c1C (stereo unspecified) | 31* | / | / | / | / | 12 | 24
Cn1c(=O)c2c(nc(CN3CCc4ccccc4C3)n2Cc2ccc(F)cc2)n(C)c1=O | 1 | 32 | 12 | / | -1.2 | 2 | /
CC1CN(S(=O)(=O)c2ccc(CN3C(=O)c4cccnc4C3=O)cc2)c2ccccc2O1 (stereo unspecified) | -2 | / | -7 | / | / | 0 | /
Cc1ccc(Cn2c(=O)n(-c3ccccc3)c(=O)c3ccc(C(=O)NCc4ccco4)cc32)cc1 | 35* | -3 | -15 | 84* | 0.15 | 1 | 31*
O=C(Oc1ccc(F)cc1C(=O)/C=C/c1cccs1)c1cccc([N+](=O)[O-])c1 | 38* | 32 | 15 | -36 | -0.87 | 8 | 83*
COc1ccc(-n2nc3c(N4CCC(C(=O)NCCc5ccccc5C)CC4)nnc(C)c3c2C)cc1 | 50* | / | 10 | / | / | 0 | 0
O=C(Nc1ccc(F)cc1)/C(=C1/CCCCCN1)[N+](=O)[O-] | -2 | / | -1 | 10 | 0.17 | 0 | /
C=CCN(C(=O)c1ccc2snnc2c1)c1ccccc1 | -5 | / | 1 | / | / | 0 | /
CCOc1ccc(CN2CCN(S(=O)(=O)c3ccc(NC(C)=O)cc3)CC2)cc1 | 0 | -3 | 6 | 31 | -0.84 | -2 | /
CCN(c1ccccc1)S(=O)(=O)c1ccc(N2CCN(c3ccc(O)cc3)CC2)nc1 | -4 | / | / | / | / | 0 | /
Cc1ccc(Nc2nc(-c3c(C)nc4ccccn34)cs2)cc1 | 41* | 93* | 39 | 85* | 0.32 | 11 | 35*
C[C@H](CO)N1C[C@H](C)[C@@H](CN(C)C(=O)Nc2ccc(C(F)(F)F)cc2)Oc2ccc(NC(=O)Cc3ccccc3)cc2C1=O | -6 | / | / | / | / | 1 | /
Cc1ccc(CN2C(=O)C(=O)c3cc(C)ccc32)cc1 | 35* | / | / | / | / | 4 | 29*
CC(C)(C)C(=O)NCc1ccc(C(=O)CSc2nnc(-c3ccncc3)n2C2CC2)s1 | -2 | / | / | / | / | 3 | /
CC1CC(=O)Nc2ccccc2N1C(=O)Cn1cnc2ccccc2c1=O (stereo unspecified) | -5 | / | / | / | / | 2 | /
COc1ccc(C2CC(c3c(-c4ccccc4)c4cc(Cl)ccc4[nH]c3=O)=NN2S(C)(=O)=O)cc1 (stereo unspecified) | 50* | 3 | 30 | 70 | 0.09 | -1 | 140*
COc1ccc(NC(=O)CSc2nnnn2C)cc1 | 1 | -6 | -5 | -22 | -0.57 | 2 | /
CC1CCCN(c2ccc(C(=O)NCc3cccs3)cn2)C1 (stereo unspecified) | 38* | -1 | 3 | 8 | 0.95 | 5 | 32*
Cc1cc(C)nc(NS(=O)(=O)c2ccc(NC(=O)CCC(=O)O)cc2)n1 | 0 | / | 1 | / | / | 1 | /
COc1ccccc1-c1nc(-c2ccccn2)no1 | -8 | 4 | -10 | 59 | 0.7 | -8 | /
CC(C)CNc1nnnc2c1sc1nc(N3CCOCC3)c3c(c12)CCCC3 | 55* | / | 22 | -4 | -0.47 | 2 | 31
C=CCc1ccc(OCC(O)COc2ccc(CC=C)cc2OC)c(OC)c1 | -3 | 12 | 7 | 60 | 0.25 | 0 | /
CC(C)(C)c1ccc(C(=O)NNc2cc(N3CCOCC3)nc(N3CCOCC3)n2)cc1 | 0 | 4 | 17 | 29 | 1 | -1 | /
CC(NC(=S)Nc1ccc(OC(F)F)c(Cl)c1)C(C)(C)C (stereo unspecified) | 0 | 35 | 7 | 70 | -1.5 | 1 | /
Cc1ccc(/C=C/C(=O)c2cc(Br)ccc2OC(=O)c2ccco2)cc1 | 54* | 87* | -6 | 21 | -2.6 | 3 | 108*
SMILES | XBP1 UPR activ | L major viab | T cruzi repl | CHOP inh | Dynein cargo inh | UPR CHOP act | UPR XBP1 confirm
O=C(Cc1c[nH]c2ccccc12)N1CCN(S(=O)(=O)c2ccc(Cl)cc2)CC1 | -1 | / | / | / | / | 1 | /
Cc1ccc(OC(=O)c2cccc([N+](=O)[O-])c2)c(-n2nc3ccccc3n2)c1 | 4 | -3 | 0 | 28 | -0.81 | 5 | /
Cc1ccc(OCCNC(=O)CCNC(=O)c2ccc(Cl)cc2)cc1 | -2 | / | / | / | / | -1 | /
CCOC(=O)c1nnc(-c2ccc(C)cc2)nc1Sc1ccc(Cl)cc1 | 47* | 54* | -16 | 64 | 0.084 | 22 | 19
CC1=CC(C)(C)n2c(O)c(N=NC(N)=S)c3cc(C)cc1c32 | 31* | 27 | 26 | 35 | -0.39 | 22 | 3
COc1ccc(-c2nc3scc(-c4ccc(OC)c(OC)c4)c3c(=O)o2)cc1 | 41* | 22 | 20 | 92* | -0.65 | 12 | 47*
Cc1ccc(C2C3=C(CC(C)(C)CC3=O)NC3=C2C(=O)c2ccccc23)cc1 (stereo unspecified) | -1 | 36 | 24 | 38 | -0.76 | -1 | /
O=C(CSc1nc2ccccc2c(=O)n1-c1ccccc1)N1CCc2ccccc21 | 36* | -1 | 5 | -25 | -1.4 | 2 | 42*
O=C(Nc1ccc(-n2cccn2)cc1)C1CCCCN1Cc1cccc2c1OCO2 (stereo unspecified) | 5 | / | 2 | / | / | 1 | /
CCOC(=O)c1ccc(NC(=S)NC(=O)COc2ccccc2)cc1 | -3 | -7 | 0 | 51 | -0.094 | 1 | /
CN(CCOc1ccccc1)CC(=O)Nc1ccc(Br)cc1F | 2 | / | 15 | / | / | 2 | /
COc1ccc(Nc2cc(Nc3cccc(OC)c3)ncn2)cc1 | 1 | / | 43 | / | / | 4 | /
COc1ccc(/C=N/Nc2nc(-c3cccnc3)nc3ccccc23)c(OC)c1 | 37* | / | 2 | -1 | 0.44 | 7 | 15
COc1ccc(-c2nnc(SCC(=O)Nc3sc4c(c3C#N)CCCC4)n2-c2ccccc2)cc1 | 35* | -3 | -15 | 69 | 0.038 | -1 | 61*
CCOc1cc(/C=N/O)cc(Cl)c1OC | -2 | 20 | 7 | 56 | -0.4 | 0 | /
Cc1cc(N2O[C@]34C=C[C@]25C[C@@H](O)CC[C@]5(C)C3CC[C@]2(C)[C@@H]([C@H](C)/C=C/[C@H](C)C(C)C)CC[C@H]24)no1 (stereo partly specified) | 41* | / | / | / | / | 3 | -1
CCCN(CC(=O)Nc1ccccc1C)C(=O)CCCNC(=O)c1ccc(Cl)cc1 | -2 | / | / | / | / | -2 | /
COc1cc(NC2CCCCC2O)c2nc(-c3ccc(Cl)cc3)ccc2c1 (stereo unspecified) | 31* | / | 47 | -18 | -2.5 | 26 | 16
O=[N+]([O-])c1ccccc1/C=C/C=N/n1c(-c2cc(-c3ccccc3)n[nH]2)n[nH]c1=S | 39* | / | -2 | -2 | 0.087 | 0 | 4

Screens: PubChem, several laboratories
